Experimental data published in ChEMBL document CHEMBL1132144, “Synthesis of 9-O-substituted derivatives of 9-hydroxy-5, 6-dimethyl-6H-pyrido[4,3-b]carbazole-1-carboxylic acid (2-(dimethylamino)ethyl)amide and their 10- and 11-methyl analogues with improved antitumor activity” (J Med Chem, 1999).
“And” between values parts separate entries of the source, which are not always exact repeats. Identical values can stand only once.

What was measured:
[1] = tested on: L1210; test: Inhibition of murine L1210 leukemia cell proliferation measured by the MTT assay; format: functional, cell-based; conditions: Mus musculus
Procedure, shortened: (§1)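 Murine L1210 leukemia and B16 melanoma cells were grown in RPMI 1640 with 10% fetal calf serum, 2 mM L-glutamine, penicillin/streptomycin and 10 mM HEPES (pH 7.4). Cells were exposed to nine serial drug dilutions in triplicate for about four doubling times (L1210 48 h, B16 96 h), then read by microculture tetrazolium (MTT) assay. IC50 is the concentration halving optical density versus untreated controls, averaged over ≥2 independent experiments.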

[2] = tested on: Mus musculus; test: Percent median survival time of mice injected with P388 leukemia, at a intravenous compound dose of 80 mg/kg
[3] = tested on: Mus musculus; test: Long-term survivors among 21 mice infected with B16 melanoma, scored on day 90 at 10 mg/kg dose on days 1-9
[4] = tested on: B16; test: Inhibition of murine B16 melanoma cell proliferation measured by the MTT assay; format: functional, cell-based; conditions: Mus musculus; procedure, shortened: as §1
[5] = tested on: Mus musculus; test: Long-term survivors among 21 mice infected with P388 leukemia, scored on day 60 at 160-320 mg/kg dose on day 1; format: functional
Procedure, shortened: (§2)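 B6D2F1 mice in groups of 6–7 were inoculated ip on day 0 with 10^6 P388 cells. Dihydrochloride salts were dissolved in water and given iv on day 1 or on days 1, 5 and 9. Doses ranged from a low nontoxic dose to a toxic one. Long-term survivors were counted at day 60.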

[6] = tested on: Mus musculus; test: Percent median survival time of mice injected with B16 melanoma, at a intraperitoneal compound dose of 10 mg/kg
[7] = tested on: Mus musculus; test: Percent median survival time of mice injected with P388 leukemia, at a subcutaneous compound dose of 160-320 mg/kg; format: functional
[8] = tested on: Mus musculus; test: Percent median survival time of mice injected with P388 leukemia, at a intravenous compound dose of 80 mg/kg on day1
[9] = tested on: Mus musculus; test: Percent median survival time of mice injected with P388 leukemia, at a intravenous compound dose of 80 mg/kg on day1,5,9
[10] = tested on: Mus musculus; test: Long-term survivors among 14 mice infected with B16 melanoma, scored on day 90 at 5 mg/kg dose; format: functional
Procedure, shortened: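 B6D2F1 mice were inoculated ip on day 0 with B16 tumor brei (1 g tumor in 10 mL 0.9% NaCl). Compounds were given ip daily on days 1–9. Long-term survivors were scored at day 90.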

[11] = tested on: Mus musculus; test: Long-term survivors among 12 mice infected with P388 leukemia, scored on day 60 at 80 mg/kg dose on day 1, 5, 9; format: functional; procedure, shortened: as §2
[12] = tested on: Mus musculus; test: Long-term survivors among 12 mice infected with P388 leukemia, scored on day 60 at 80 mg/kg dose on day 1; format: functional; procedure, shortened: as §2
[13] = tested on: Mus musculus; test: Percent median survival time of mice injected with B16 melanoma, at a intraperitoneal compound dose of 5 mg/kg
[14] = tested on: Mus musculus; test: Long-term survivors among 13 mice infected with P388 leukemia, scored on day 60 at 80 mg/kg dose on day 1; format: functional; procedure, shortened: as §2
[15] = tested on: Mus musculus; test: Long-term survivors among 13 mice infected with B16 melanoma, scored on day 90 at 10 mg/kg dose on days 1-9
[16] = tested on: Mus musculus; test: Percent median survival time of mice injected with P388 leukemia, at a subcutaneous compound dose of 40 mg/kg; format: functional
[17] = tested on: Mus musculus; test: Percent median survival time of mice intraperitoneally injected with P388 leukemia was determined from tested at 10 mg/kg at day1 dose to that of control; format: functional
Procedure, shortened: (§3)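 P388 leukemia in B6D2F1 mice (groups of 6–7), 10^6 cells inoculated ip on day 0. Dihydrochloride salts were dissolved in water and given iv on day 1 or on days 1, 5, 9. Three doses were tested, then five if active. %T/C = median survival treated/control × 100, reported at the optimal dose (no toxic death, weight loss <20%), from one or two representative experiments.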

[18] = tested on: Mus musculus; test: Long-term survivors among 6 mice infected with P388 leukemia, scored on day 60 at 10 mg/kg dose; format: functional; procedure, shortened: as §2
[19] = tested on: Mus musculus; test: Percent median survival time of mice intraperitoneally injected with P388 leukemia was determined from tested at 5 mg/kg at day1,5,9 dose to that of control; format: functional; conditions: route intraperitoneal; procedure, shortened: as §3
[20] = tested on: Mus musculus; test: Percent median survival time of mice injected with B16 melanoma, at a intraperitoneal compound dose of 20 mg/kg
[21] = tested on: Mus musculus; test: Long-term survivors among 6 mice infected with P388 leukemia, scored on day 60 at 5 mg/kg dose; format: functional; procedure, shortened: as §2
[22] = tested on: Mus musculus; test: Long-term survivors among 7 mice infected with B16 melanoma, scored on day 90 at 240 mg/kg dose on day 1; format: functional
[23] = tested on: Mus musculus; test: Long-term survivors among 7 mice infected with P388 leukemia, scored on day 60 at 240 mg/kg dose on day 1; format: functional
Procedure, shortened: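 B6D2F1 mice in groups of 6–7 received 10^6 P388 cells ip on day 0. Dihydrochloride salts dissolved in water were injected iv on day 1 or on days 1, 5 and 9, at three doses and then five. Read-outs were % T/C (median survival treated/control × 100) and long-term survivors on day 60, both at the optimal dose (no toxic death, weight loss <20%).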

[24] = tested on: Mus musculus; test: Percent median survival time of mice injected with P388 leukemia at 160 mg/Kg dose; not tested; format: functional
[25] = tested on: Mus musculus; test: Percent median survival time of mice injected with P388 leukemia at 240 mg/Kg dose; not tested; format: functional
[26] = tested on: Mus musculus; test: Percent median survival time of mice injected with B16 melanoma at 80 mg/Kg subcutaneous dose; not tested; format: functional
[27] = tested on: Mus musculus; test: Long-term survivors among 14 mice infected with P388 leukemia, scored on day 60 at 40 mg/kg dose on day 1; format: functional; procedure, shortened: as §2
[28] = species: Mus musculus; test: Long-term survivors among 14 mice infected with B16 melanoma, scored on day 90 at optimal dose on days 1-9
[29] = tested on: Mus musculus; test: Percent median survival time of mice injected with B16 melanoma, at a intraperitoneal compound dose of 2.5-5 mg/kg
[30] = tested on: Mus musculus; test: Percent median survival time of mice injected with P388 leukemia, at a subcutaneous compound dose of 20 mg/kg; format: functional
[31] = tested on: Mus musculus; test: Percent median survival time of mice injected with P388 leukemia, at a intravenous compound dose of 40 mg/kg

Cc1c2ccnc(C(=O)NCCN(C)C)c2cc2c3cc(OC(=O)CCCC(=O)O)ccc3n(C)c12
IC50 [1]: 19.7 nM
T/C [2]: >582%
LTS [3]: 2
IC50 [4]: 14.8 nM
LTS [5]: 4
T/C [6]: 196%
T/C [7]: >590%

Cc1c2ccnc(C(=O)NCCN(C)C)c2cc2c3cc(O)ccc3n(C)c12
IC50 [1]: 13.1 nM
T/C [8]: 227%
T/C [9]: >541%
IC50 [4]: 5.4 nM
LTS [10]: 0
LTS [11]: 7
LTS [12]: 0
T/C [13]: 174%

Cc1c2ccnc(C(=O)NCCN(C)C)c2cc2c3cc(OC(=O)c4cccnc4)ccc3n(C)c12
LTS [14]: 0
IC50 [1]: 74.5 nM
LTS [15]: 0
IC50 [4]: 2.3 nM
T/C [16]: 199% and 283%
T/C [6]: 190%

Cc1c2ccnc(C(=O)NCCN(C)C)c2cc2c3cc(OC(=O)N(C)c4ccccc4)ccc3n(C)c12
T/C [17]: 100%
LTS [18]: 0
IC50 [1]: 1170 nM
T/C [19]: 106%
IC50 [4]: 1370 nM
T/C [20]: 101%
LTS [21]: 0

Cc1c2ccnc(C(=O)NCCN(C)C)c2cc2c3cc(OC(=O)NCCC(=O)O)ccc3n(C)c12
LTS [22]: 0
IC50 [1]: 654 nM
IC50 [4]: 78.7 nM
LTS [23]: 0
T/C [24]: 109%
T/C [25]: 109%
T/C [26]: 138%

Cc1c2c(C(=O)NCCN(C)C)nccc2c(C)c2c1c1cc(OC(=O)CCCCC(=O)O)ccc1n2C
IC50 [1]: 45.9 nM
LTS [27]: 11
LTS [28]: 4
IC50 [4]: 6.3 nM
T/C [29]: 361%
T/C [30]: >600%
T/C [31]: >600%
